# Source: ChEMBL document CHEMBL5678805, “Intermittent administration of MEK inhibitor GDC-0973 plus PI3K inhibitor GDC-0941 triggers robust apoptosis and tumor growth inhibition” (Cancer Res, 2012)
# The source made the active and inactive calls. No cut-off for these calls is given here.
# Legend:
# [1] = tested on: A2058; assay: Antitumor activity against human A2058 cells xenografted in mouse assessed as tumor growth inhibition at 20 mg/kg, po administered every third day for 21 days; type: functional; conditions: A2058, 504 h, time 21 day, read-out: TGI
# Method in brief: (§1)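 Human tumor xenografts in mice. Drugs given orally, as single agents or combined with the PI3K inhibitor. Schedules were daily (QD) or every third day (Q3D) over 21 days. Tumor volume was measured by caliper as (L×W×W)/2. %TGI = 100×[1 − AUC(treatment/d)/AUC(vehicle/d)] from fitted growth curves, with group means. Tumor lysates were immunoblotted for pS6.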
# [2] = tested on: FaDu; assay: Antitumor activity against human FaDu cells harboring SMAD4 del/TP53 R248L/CDKN2A mutant xenografted in mouse assessed as tumor growth inhibition at 5 mg/kg, po; type: functional; conditions: read-out: TGI
# Method in brief: (§2)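 Single-agent dose ranging in human tumor xenograft mice at 2.5, 5 or 10 mg/kg oral. Tumor volume was measured by caliper as (L×W×W)/2. %TGI = 100×[1 − AUC(treatment/d)/AUC(vehicle/d)] from the fitted growth curve per dose group, relative to vehicle.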
# [3] = tested on: Calu-6; assay: Antitumor activity against human Calu-6 cells harboring KRAS Q61K and TP53 R196 mutant xenografted in mouse assessed as tumor growth inhibition at 2.5 mg/kg, po; type: functional; conditions: read-out: TGI; method in brief: as §2
# [4] = target: Protein kinase C beta type (Homo sapiens, UniProt P05771); assay: Inhibition of PKCbeta2 (unknown origin)
# [5] = target: Ephrin type-A receptor 2 (Homo sapiens, UniProt P29317); assay: Inhibition of EphA2 (unknown origin)
# [6] = tested on: EBC-1; assay: Antitumor activity against human EBC-1 cells harboring MET amp and EGFR G719S/L858R mutant xenografted in mouse assessed as tumor growth inhibition at 5 mg/kg, po; type: functional; conditions: read-out: TGI; method in brief: as §2
# [7] = tested on: SK-MEL-28; assay: Antiproliferative activity against human SK-MEL-28 cells assessed reduction in cell viability incubated for 4 days in presence of 4-(2-(1H-indazol-4-yl)-6-((4-(methylsulfonyl)piperazin-1-yl)methyl)thieno[3,2-d]pyrimidin-4-yl)morpholine by celltiter-glo assay; type: functional; conditions: time 4 day
# Method in brief: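 4-day CellTiter-Glo viability read-out on melanoma lines, cells exposed to increasing concentrations of each inhibitor alone and in combination.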
# [8] = target: Glycogen synthase kinase-3 beta (Homo sapiens, UniProt P49841); assay: Inhibition of GSK3beta (unknown origin)
# [9] = tested on: NCI-H460; assay: Antitumor activity against human NCI-H460 cells harboring KRAS Q61H/PIK3CA E545K/LKB1 Q37/CDKN2A mutant xenografted in mouse assessed as tumor growth inhibition at 5 mg/kg, po; type: functional; conditions: read-out: TGI
# Method in brief: (§3)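 Human tumor xenografts in mice were dosed orally at the indicated mg/kg. Tumor volume was measured with calipers as (L×W×W)/2. %TGI = 100 × [1 − (AUC treatment/d)/(AUC vehicle/d)], using the area under the fitted tumor-growth curve per day for each dose group relative to vehicle.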
# [10] = tested on: HCT-116; assay: Antitumor activity against human HCT-116 cells harboring KRAS G13D/PIK3CA […]/CTNNB1 S45del/CDKN2A G23fs mutant xenografted in mouse assessed as tumor growth inhibition at 10 mg/kg, po; type: functional; conditions: read-out: TGI; method in brief: as §2
# [11] = tested on: FaDu; assay: Antitumor activity against human FaDu cells harboring SMAD4 del/TP53 R248L/CDKN2A mutant xenografted in mouse assessed as tumor growth inhibition at 2.5 mg/kg, po; type: functional; conditions: read-out: TGI; method in brief: as §2
# [12] = target: Tyrosine-protein kinase Lck (Homo sapiens, UniProt P06239); assay: Inhibition of Lck (unknown origin)
# [13] = tested on: A2058; assay: Antitumor activity against human A2058 cells xenografted in mouse assessed as effect on S6 phosphorylation at 5 mg/kg, po administered daily for 4 days and measured after 8 hrs; type: functional, organism-based; conditions: time 104.0 hrs
# [14] = tested on: NCI-H441; assay: Antitumor activity against human NCI-H441 cells harboring KRAS G12V/TP53 R158L/MET high mutant xenografted in mouse assessed as tumor growth inhibition at 10 mg/kg, po; type: functional; conditions: read-out: TGI; method in brief: as §3
# [15] = target: Misshapen-like kinase 1 (Homo sapiens, UniProt Q8N4C8); assay: Inhibition of MINK (unknown origin)
# [16] = target: Serine/threonine-protein kinase PLK3 (Homo sapiens, UniProt Q9H4B4); assay: Inhibition of Plk3 (unknown origin)
# [17] = tested on: KP-4; assay: Antitumor activity against human KP-4 cells harboring KRAS G12D mutant xenografted in mouse assessed as tumor growth inhibition at 5 mg/kg, po; type: functional; conditions: read-out: TGI; method in brief: as §2
# [18] = tested on: 888-mel; assay: Upregulation of Bim level in human 888-mel cells incubated for 24 hrs by immunoblotting analysis; type: functional, cell-based
# [19] = Antitumor activity against human A2058-X1 cells harboring BRAF V600E/PTEN L112Q/V175/TP53 V274F mutant xenografted in mouse assessed as tumor growth inhibition at 2.5 mg/kg, po; type: functional; conditions: A2058-X1, read-out: TGI; method in brief: as §2
# [20] = target: Inhibitor of nuclear factor kappa-B kinase subunit alpha (Homo sapiens, UniProt O15111); assay: Inhibition of IKKa (unknown origin)
# [21] = tested on: A-427; assay: Antitumor activity against human A-427 cells harboring […]/LKB1 CDKN2A CTNNB1 T41A SMARCA4 mutant xenografted in mouse assessed as tumor growth inhibition at 5 mg/kg, po; type: functional; conditions: A-427, read-out: TGI
# [22] = target: MAP kinase-activated protein kinase 2 (Homo sapiens, UniProt P49137); assay: Inhibition of MAPKAP2 (unknown origin)
# [23] = target: Angiopoietin-1 receptor (Homo sapiens, UniProt Q02763); assay: Inhibition of Tie-2 (unknown origin)
# [24] = Antitumor activity against human A375.X1 cells xenografted in mouse assessed as tumor growth inhibition at 3 mg/kg, po administered once a day for 21 days in presence of 4-(2-(1H-indazol-4-yl)-6-((4-(methylsulfonyl)piperazin-1-yl)methyl)thieno[3,2-d]pyrimidin-4-yl)morpholine; type: functional; conditions: A375.X1, 504 h, time 21 day, read-out: TGI; method in brief: as §1
# [25] = target: Serine/threonine-protein kinase WNK2 (Homo sapiens, UniProt Q9Y3S1); assay: Inhibition of WNK2 (unknown origin)
# [26] = target: Macrophage colony-stimulating factor 1 receptor (Homo sapiens, UniProt P07333); assay: Inhibition of Fms (unknown origin)
# [27] = target: Phosphatidylinositol 4,5-bisphosphate 3-kinase catalytic subunit alpha isoform (Homo sapiens, UniProt P42336); assay: Inhibition of PI3Kalpha (unknown origin)
# [28] = target: Mitogen-activated protein kinase kinase kinase 5 (Homo sapiens, UniProt Q99683); assay: Inhibition of ASK1 (unknown origin)
# [29] = tested on: SK-OV-3; assay: Antitumor activity against human SK-OV-3 cells harboring FBXW7 R505L and CDKN2A mutant xenografted in mouse assessed as tumor growth inhibition at 2.5 mg/kg, po; type: functional; conditions: read-out: TGI; method in brief: as §3
# [30] = target: RAC-beta serine/threonine-protein kinase (Homo sapiens, UniProt P31751); assay: Inhibition of Akt2 (unknown origin)
# [31] = target: Platelet-derived growth factor receptor beta (Homo sapiens, UniProt P09619); assay: Inhibition of PDGFR beta (unknown origin)
# [32] = tested on: SK-OV-3; assay: Antitumor activity against human SK-OV-3 cells harboring FBXW7 R505L and CDKN2A mutant xenografted in mouse assessed as tumor growth inhibition at 5 mg/kg, po; type: functional; conditions: read-out: TGI; method in brief: as §3
# Misshapen-like kinase 1, sequence (Q8N4C8 whole entry): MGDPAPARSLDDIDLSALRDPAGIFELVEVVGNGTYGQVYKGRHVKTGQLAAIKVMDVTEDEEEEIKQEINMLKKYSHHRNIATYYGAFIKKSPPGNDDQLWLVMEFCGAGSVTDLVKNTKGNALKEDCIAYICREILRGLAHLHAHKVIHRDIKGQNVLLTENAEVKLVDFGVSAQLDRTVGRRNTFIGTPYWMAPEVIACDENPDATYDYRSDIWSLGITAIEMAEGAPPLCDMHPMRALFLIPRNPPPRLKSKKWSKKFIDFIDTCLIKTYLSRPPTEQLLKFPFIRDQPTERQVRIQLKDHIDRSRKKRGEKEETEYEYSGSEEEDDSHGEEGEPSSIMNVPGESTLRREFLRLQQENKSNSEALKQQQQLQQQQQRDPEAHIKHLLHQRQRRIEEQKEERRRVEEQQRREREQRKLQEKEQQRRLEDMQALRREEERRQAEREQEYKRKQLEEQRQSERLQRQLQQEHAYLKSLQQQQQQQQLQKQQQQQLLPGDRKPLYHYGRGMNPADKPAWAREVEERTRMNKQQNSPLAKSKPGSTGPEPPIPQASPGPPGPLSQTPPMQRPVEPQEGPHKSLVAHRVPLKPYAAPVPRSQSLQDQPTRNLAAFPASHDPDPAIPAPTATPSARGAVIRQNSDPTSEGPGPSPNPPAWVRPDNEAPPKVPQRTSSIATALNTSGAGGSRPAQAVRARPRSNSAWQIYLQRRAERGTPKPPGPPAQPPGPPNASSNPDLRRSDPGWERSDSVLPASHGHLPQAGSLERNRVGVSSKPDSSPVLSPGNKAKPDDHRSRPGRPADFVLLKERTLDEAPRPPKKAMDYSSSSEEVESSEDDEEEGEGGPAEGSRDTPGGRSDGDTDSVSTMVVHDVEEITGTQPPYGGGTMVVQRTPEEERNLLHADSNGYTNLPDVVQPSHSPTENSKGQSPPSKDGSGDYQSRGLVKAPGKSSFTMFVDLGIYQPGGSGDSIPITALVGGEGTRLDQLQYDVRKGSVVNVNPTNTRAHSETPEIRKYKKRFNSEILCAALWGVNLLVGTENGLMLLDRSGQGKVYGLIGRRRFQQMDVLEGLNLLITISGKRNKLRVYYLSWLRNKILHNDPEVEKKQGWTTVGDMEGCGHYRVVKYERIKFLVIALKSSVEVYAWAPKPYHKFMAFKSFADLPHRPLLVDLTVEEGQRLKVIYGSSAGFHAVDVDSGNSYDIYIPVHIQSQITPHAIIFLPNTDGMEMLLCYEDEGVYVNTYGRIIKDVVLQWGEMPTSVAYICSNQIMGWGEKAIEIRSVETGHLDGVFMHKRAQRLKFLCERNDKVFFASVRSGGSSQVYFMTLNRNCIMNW
# Protein kinase C beta type, sequence (P05771 whole entry): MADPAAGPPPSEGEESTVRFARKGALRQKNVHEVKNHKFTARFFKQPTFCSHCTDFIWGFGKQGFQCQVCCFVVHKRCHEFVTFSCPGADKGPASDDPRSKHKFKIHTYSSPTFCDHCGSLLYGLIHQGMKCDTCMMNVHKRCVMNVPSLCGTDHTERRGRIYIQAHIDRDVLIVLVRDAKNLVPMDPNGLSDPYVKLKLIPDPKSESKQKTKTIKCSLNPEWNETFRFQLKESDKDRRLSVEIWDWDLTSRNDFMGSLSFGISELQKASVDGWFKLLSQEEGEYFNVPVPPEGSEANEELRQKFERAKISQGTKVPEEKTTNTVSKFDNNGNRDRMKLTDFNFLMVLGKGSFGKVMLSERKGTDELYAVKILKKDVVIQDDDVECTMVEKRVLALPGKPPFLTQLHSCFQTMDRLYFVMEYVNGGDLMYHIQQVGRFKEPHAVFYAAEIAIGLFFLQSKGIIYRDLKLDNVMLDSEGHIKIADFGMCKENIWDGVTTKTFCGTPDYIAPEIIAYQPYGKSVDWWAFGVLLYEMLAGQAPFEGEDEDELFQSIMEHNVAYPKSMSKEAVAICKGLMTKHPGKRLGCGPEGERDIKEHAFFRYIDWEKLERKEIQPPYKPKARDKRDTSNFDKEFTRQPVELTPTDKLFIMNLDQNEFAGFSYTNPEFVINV
# Serine/threonine-protein kinase WNK2, sequence (Q9Y3S1 whole entry): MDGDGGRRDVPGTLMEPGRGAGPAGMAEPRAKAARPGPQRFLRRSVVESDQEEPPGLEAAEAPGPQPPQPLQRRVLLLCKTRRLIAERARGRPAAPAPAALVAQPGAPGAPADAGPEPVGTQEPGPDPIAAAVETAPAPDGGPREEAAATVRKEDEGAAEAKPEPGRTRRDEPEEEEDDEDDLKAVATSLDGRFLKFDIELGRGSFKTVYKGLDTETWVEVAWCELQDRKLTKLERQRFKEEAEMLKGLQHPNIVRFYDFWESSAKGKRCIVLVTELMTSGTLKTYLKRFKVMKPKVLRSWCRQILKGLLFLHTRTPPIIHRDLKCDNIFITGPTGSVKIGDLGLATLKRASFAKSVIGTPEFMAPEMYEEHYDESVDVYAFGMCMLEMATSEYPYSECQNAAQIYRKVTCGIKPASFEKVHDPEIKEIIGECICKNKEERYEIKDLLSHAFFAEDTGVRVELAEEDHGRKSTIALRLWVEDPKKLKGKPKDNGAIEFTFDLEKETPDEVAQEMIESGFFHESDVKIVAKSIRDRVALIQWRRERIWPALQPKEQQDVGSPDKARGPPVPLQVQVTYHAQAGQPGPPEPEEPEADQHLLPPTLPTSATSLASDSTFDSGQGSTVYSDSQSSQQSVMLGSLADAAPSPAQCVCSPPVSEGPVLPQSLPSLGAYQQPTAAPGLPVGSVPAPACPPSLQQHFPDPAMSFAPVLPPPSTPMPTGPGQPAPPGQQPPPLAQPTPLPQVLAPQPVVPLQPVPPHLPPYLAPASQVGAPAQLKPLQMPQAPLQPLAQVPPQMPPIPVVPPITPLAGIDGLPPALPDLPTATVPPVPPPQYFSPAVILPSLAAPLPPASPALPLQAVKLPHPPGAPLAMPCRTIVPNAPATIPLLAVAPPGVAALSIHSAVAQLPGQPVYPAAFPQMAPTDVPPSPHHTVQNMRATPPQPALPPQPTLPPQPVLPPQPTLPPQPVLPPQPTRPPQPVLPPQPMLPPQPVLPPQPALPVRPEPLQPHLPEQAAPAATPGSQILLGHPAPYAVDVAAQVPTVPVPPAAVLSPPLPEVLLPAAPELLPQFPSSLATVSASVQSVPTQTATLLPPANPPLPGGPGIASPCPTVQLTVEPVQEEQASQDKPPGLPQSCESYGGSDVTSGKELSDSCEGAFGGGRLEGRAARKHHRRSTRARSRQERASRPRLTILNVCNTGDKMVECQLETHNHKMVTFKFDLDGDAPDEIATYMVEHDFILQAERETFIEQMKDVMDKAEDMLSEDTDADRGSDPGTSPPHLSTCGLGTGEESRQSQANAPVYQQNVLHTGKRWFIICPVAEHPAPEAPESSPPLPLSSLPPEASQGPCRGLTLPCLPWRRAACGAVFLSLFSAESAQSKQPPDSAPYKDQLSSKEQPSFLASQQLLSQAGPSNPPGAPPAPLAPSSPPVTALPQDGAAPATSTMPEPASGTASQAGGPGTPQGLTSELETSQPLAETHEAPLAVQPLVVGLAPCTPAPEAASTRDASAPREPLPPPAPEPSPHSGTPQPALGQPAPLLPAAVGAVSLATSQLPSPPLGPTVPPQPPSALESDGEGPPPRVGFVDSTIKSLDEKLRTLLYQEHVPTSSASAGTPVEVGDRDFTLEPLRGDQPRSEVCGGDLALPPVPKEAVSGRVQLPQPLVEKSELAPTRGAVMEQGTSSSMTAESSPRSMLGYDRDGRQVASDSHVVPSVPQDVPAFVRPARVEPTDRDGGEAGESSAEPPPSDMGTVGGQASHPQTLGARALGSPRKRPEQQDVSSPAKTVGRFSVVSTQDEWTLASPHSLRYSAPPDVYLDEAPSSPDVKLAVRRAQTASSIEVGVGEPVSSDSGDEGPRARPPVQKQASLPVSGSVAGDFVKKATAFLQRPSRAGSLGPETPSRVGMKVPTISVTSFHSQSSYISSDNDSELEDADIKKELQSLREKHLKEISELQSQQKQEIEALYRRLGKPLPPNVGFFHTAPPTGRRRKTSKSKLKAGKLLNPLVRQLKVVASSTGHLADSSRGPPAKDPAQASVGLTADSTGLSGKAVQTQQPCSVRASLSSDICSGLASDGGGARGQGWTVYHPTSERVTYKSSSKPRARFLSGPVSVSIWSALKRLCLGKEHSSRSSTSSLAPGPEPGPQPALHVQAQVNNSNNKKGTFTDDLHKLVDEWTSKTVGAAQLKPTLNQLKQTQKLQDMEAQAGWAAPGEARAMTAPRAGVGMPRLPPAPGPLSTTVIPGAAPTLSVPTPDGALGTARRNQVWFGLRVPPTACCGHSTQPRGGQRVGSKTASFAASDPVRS
# Inhibitor of nuclear factor kappa-B kinase subunit alpha, sequence (O15111 whole entry): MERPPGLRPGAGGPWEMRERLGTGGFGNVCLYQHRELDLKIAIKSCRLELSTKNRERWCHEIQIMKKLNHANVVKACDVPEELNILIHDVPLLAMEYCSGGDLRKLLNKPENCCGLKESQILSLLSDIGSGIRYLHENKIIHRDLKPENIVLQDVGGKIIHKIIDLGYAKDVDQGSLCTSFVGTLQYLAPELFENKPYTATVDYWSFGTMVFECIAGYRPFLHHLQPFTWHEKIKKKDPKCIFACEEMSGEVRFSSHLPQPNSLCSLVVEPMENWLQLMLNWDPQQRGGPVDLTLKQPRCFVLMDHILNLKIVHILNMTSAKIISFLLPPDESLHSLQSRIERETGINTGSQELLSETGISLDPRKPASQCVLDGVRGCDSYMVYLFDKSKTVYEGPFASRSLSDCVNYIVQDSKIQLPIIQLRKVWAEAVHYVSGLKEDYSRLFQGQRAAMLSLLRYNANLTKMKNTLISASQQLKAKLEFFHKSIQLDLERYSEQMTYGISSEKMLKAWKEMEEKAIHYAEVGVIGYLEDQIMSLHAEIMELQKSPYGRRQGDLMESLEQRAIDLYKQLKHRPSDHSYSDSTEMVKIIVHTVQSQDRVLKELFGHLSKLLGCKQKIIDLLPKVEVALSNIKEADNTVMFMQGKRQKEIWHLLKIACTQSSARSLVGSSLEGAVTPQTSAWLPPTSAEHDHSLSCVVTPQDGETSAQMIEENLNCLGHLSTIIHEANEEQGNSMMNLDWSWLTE
structure (smiles),measurement,setting,value
O=C(c1ccc(F)c(F)c1Nc1ccc(I)cc1F)N1CC(O)([C@@H]2CCCCN2)C1 [COBIMETINIB],inhibition in vivo at 20 mg/kg,[1],34%
same,inhibition in vivo at 5 mg/kg,[2],94%
same,inhibition in vivo at 2.5 mg/kg,[3],27.5%
same,IC50,[4],> 10 µM
same,IC50,[5],> 10 µM
same,inhibition in vivo at 5 mg/kg,[6],7%
same,Activity,[7],60%
same,IC50,[8],> 10 µM
same,inhibition in vivo at 5 mg/kg,[9],34.5%
same,inhibition in vivo at 10 mg/kg,[10],84.5%
same,inhibition in vivo at 2.5 mg/kg,[11],4%
same,IC50,[12],> 10 µM
same,Activity,[13],Active
same,inhibition in vivo at 10 mg/kg,[14],85%
same,IC50,[15],> 10 µM
same,IC50,[16],> 10 µM
same,inhibition in vivo at 5 mg/kg,[17],69.5%
same,Activity,[18],Active
same,inhibition in vivo at 2.5 mg/kg,[19],36%
same,IC50,[20],> 10 µM
same,inhibition in vivo at 5 mg/kg,[21],-137%
same,IC50,[22],> 10 µM
same,IC50,[23],> 10 µM
same,inhibition in vivo at 3 mg/kg,[24],69%
same,IC50,[25],> 10 µM
same,IC50,[26],> 10 µM
same,IC50,[27],> 10 µM
same,IC50,[28],> 10 µM
same,inhibition in vivo at 2.5 mg/kg,[29],36%
same,IC50,[30],> 10 µM
same,IC50,[31],> 10 µM
same,inhibition in vivo at 5 mg/kg,[32],69%
